Measurements from ChEMBL document CHEMBL1126727, “Synthesis and anticonvulsant activity of enaminones. 2. Further structure-activity correlations” (J Med Chem, 1993).

What was measured:
[1] = (§1) Protective index (TD50 / MES ED50); format: functional
[2] = Toxic dose was determined after intraperitoneal administration; format: toxicity, organism-based; conditions: rat, in vivo, ip
Summary of the method: (§2)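 Rats were dosed intraperitoneally, with compound given as a solution or a suspension in 0.5% methylcellulose. Neurotoxicity was scored 2.0 h after dosing in 8 animals per dose level (110–440 mg/kg). TD50 in mg/kg ip was derived from the dose–response, with a range given in parentheses.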

Rattus norvegicus [3] = organism: Rattus norvegicus; assay: Number of animals protected from electroshock seizure / number of animals tested (8) after 0.50 hour at 1.0 mg / kg in maximal electroshock seizures (MES); format: functional
Summary of the method: (§3)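 For the intraperitoneal rat screen, compound was given as a solution or a suspension in 0.5% methylcellulose. Protection against maximal electroshock seizures was tested at 0.25 h or 0.50 h after dosing, in 8 animals per dose. Results are expressed as animals protected over animals tested, and ED50 in mg/kg ip, with a range, was derived from these counts.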

Rattus norvegicus [4] = organism: Rattus norvegicus; assay: Number of animals protected from electroshock seizure / number of animals tested (8) after 0.50 hour at 2.0 mg / kg in maximal electroshock seizures (MES); format: functional; summary of the method: as §3
Rattus norvegicus [5] = organism: Rattus norvegicus; assay: Number of animals protected from electroshock seizure / number of animals tested (8) after 0.50 hour at 3.0 mg / kg in maximal electroshock seizures (MES); format: functional; summary of the method: as §3
Rattus norvegicus [6] = organism: Rattus norvegicus; assay: Number of animals protected from electroshock seizure / number of animals tested (8) after 0.50 hour at 3.5 mg / kg in maximal electroshock seizures (MES); format: functional; summary of the method: as §3
Rattus norvegicus [7] = organism: Rattus norvegicus; assay: Number of animals protected from electroshock seizure / number of animals tested (8) after 0.50 hour at 4.0 mg / kg in maximal electroshock seizures (MES); format: functional; summary of the method: as §3
Rattus norvegicus [8] = organism: Rattus norvegicus; assay: Number of animals exhibiting neurotoxicity / number of animals tested (2) after 0.25-24 h at 64 mg / kg
Rattus norvegicus [9] = organism: Rattus norvegicus; assay: Number of animals exhibiting neurotoxicity / number of animals tested (2) after 0.25-24 hr at 8 mg / kg
Rattus norvegicus [10] = organism: Rattus norvegicus; assay: Number of animals exhibiting neurotoxicity / number of animals tested (2) after 0.25-24 hr at 16 mg / kg
Rattus norvegicus [11] = organism: Rattus norvegicus; assay: Number of animals exhibiting neurotoxicity / number of animals tested (2) after 0.25-24 hr at 32 mg / kg
Rattus norvegicus [12] = organism: Rattus norvegicus; assay: Number of animals protected from electroshock seizure / number of animals tested (8) after 0.25 hour at 3.6 mg / kg in maximal electroshock seizures (MES); format: functional; summary of the method: as §3
Rattus norvegicus [13] = organism: Rattus norvegicus; assay: Number of animals protected from electroshock seizure / number of animals tested (8) after 0.25 hour at 4.5 mg / kg in maximal electroshock seizures (MES); format: functional; summary of the method: as §3
Rattus norvegicus [14] = organism: Rattus norvegicus; assay: Number of animals protected from electroshock seizure / number of animals tested (8) after 0.25 hour at 7.0 mg / kg in maximal electroshock seizures (MES); format: functional; summary of the method: as §3
Rattus norvegicus [15] = organism: Rattus norvegicus; assay: as §1; format: functional
Rattus norvegicus [16] = organism: Rattus norvegicus; assay: Number of animals exhibiting neurotoxicity / number of animals tested (8) after 2.0 hr at 110 mg / kg; format: functional; summary of the method: as §2
Rattus norvegicus [17] = organism: Rattus norvegicus; assay: Number of animals exhibiting neurotoxicity / number of animals tested (8) after 2.0 hr at 180 mg / kg; format: functional; summary of the method: as §2
Rattus norvegicus [18] = organism: Rattus norvegicus; assay: Number of animals exhibiting neurotoxicity / number of animals tested (8) after 2.0 hr at 220 mg / kg; format: functional; summary of the method: as §2
Rattus norvegicus [19] = organism: Rattus norvegicus; assay: Number of animals exhibiting neurotoxicity / number of animals tested (8) after 2.0 hr at 440 mg / kg; format: functional; summary of the method: as §2
Rattus norvegicus [20] = organism: Rattus norvegicus; assay: Number of animals protected from electroshock seizure / number of animals tested (8) after 0.25 hour at 1.2 mg / kg in maximal electroshock seizures (MES); format: functional; summary of the method: as §3
Rattus norvegicus [21] = assay: Anticonvulsant activity reported as duration in amygdala kindled rats at 500 mg/kg (Behavioral seizure); format: functional
Rattus norvegicus [22] = assay: Anticonvulsant activity reported as duration in amygdala kindled rats at 500 mg/kg (Forelimb clonus); format: functional
Rattus norvegicus [23] = assay: Anticonvulsant activity reported as duration in amygdala kindled rats at 500 mg/kg (after discharge); format: functional
Rattus norvegicus [24] = assay: Anticonvulsant activity reported as amygdala duration in amygdala kindled rats at 500 mg/kg (after discharge); format: functional
Rattus norvegicus [25] = assay: Anticonvulsant activity tested at seizure stage in amygdala kindled rats at 500 mg/kg; format: functional
Rattus norvegicus [26] = assay: Anticonvulsant activity reported as cortex latency in amygdala kindled rats at 500 mg/kg (after discharge); format: functional
Rattus norvegicus [27] = assay: Anticonvulsant activity reported as latency in amygdala kindled rats at 500 mg/kg (Behavioral seizure); format: functional
Rattus norvegicus [28] = assay: Anticonvulsant activity reported as latency in amygdala kindled rats at 500 mg/kg (Forelimb clonus); format: functional
Rattus norvegicus [29] = assay: Anticonvulsant activity reported as duration in amygdala kindled rats at 350 mg/kg (after discharge); format: functional
Rattus norvegicus [30] = assay: Intraperitoneal (ip) toxicity tested in rats is the number of animals displaying neurotoxicity / number of animals tested (8) after 0.25 hr at 100 mg / kg; format: organism-based; parameters: dose 100 mg / kg; conditions: in vivo
Summary of the method: (§4)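 Special ip screen run by the ADD Program in male Sprague-Dawley rats. Test drug was given ip at 100 mg/kg as a solution or suspension in 0.5% methylcellulose. Neurotoxicity was scored at 0.25, 0.5, 1, 2, 4, 6, 8 and 24 h after dosing. Each result is reported as number of rats showing neurotoxicity over number tested.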

Rattus norvegicus [31] = assay: Intraperitoneal (ip) toxicity tested in rats is the number of animals displaying neurotoxicity / number of animals tested (8) after 0.50 h at 100 mg / kg; format: organism-based; parameters: dose 100 mg / kg; conditions: in vivo, 0.5 h; summary of the method: as §4
Rattus norvegicus [32] = assay: Intraperitoneal (ip) toxicity tested in rats is the number of animals displaying neurotoxicity / number of animals tested (8) after 1 hr at 100 mg / kg; format: organism-based; parameters: dose 100 mg / kg; conditions: in vivo; summary of the method: as §4
Rattus norvegicus [33] = assay: Intraperitoneal (ip) toxicity tested in rats is the number of animals displaying neurotoxicity / number of animals tested (8) after 2 h at 100 mg / kg; format: organism-based; parameters: dose 100 mg / kg; conditions: in vivo; summary of the method: as §4
Rattus norvegicus [34] = assay: Intraperitoneal (ip) toxicity tested in rats is the number of animals displaying neurotoxicity / number of animals tested (8) after 24 hr at 100 mg / kg (Two testing animals died); format: organism-based; parameters: dose 100 mg / kg; conditions: in vivo; summary of the method: as §4
Rattus norvegicus [35] = assay: Intraperitoneal (ip) toxicity tested in rats is the number of animals displaying neurotoxicity / number of animals tested (8) after 4 h at 100 mg / kg; format: organism-based; parameters: dose 100 mg / kg; conditions: in vivo; summary of the method: as §4
Rattus norvegicus [36] = assay: Intraperitoneal (ip) toxicity tested in rats is the number of animals displaying neurotoxicity / number of animals tested (8) after 6 hr at 100 mg / kg; format: organism-based; parameters: dose 100 mg / kg; conditions: in vivo; summary of the method: as §4
Rattus norvegicus [37] = assay: Intraperitoneal (ip) toxicity tested in rats is the number of animals displaying neurotoxicity / number of animals tested (8) after 8 hr at 100 mg / kg; format: organism-based; parameters: dose 100 mg / kg; conditions: in vivo; summary of the method: as §4
Rattus norvegicus [38] = assay: Anticonvulsant activity reported as amygdala duration in amygdala kindled rats at 350 mg/kg (after discharge); format: functional
Rattus norvegicus [39] = assay: Anticonvulsant activity reported as duration in amygdala kindled rats at 350 mg/kg (Behavioral seizure); format: functional
Rattus norvegicus [40] = assay: Anticonvulsant activity reported as duration in amygdala kindled rats at 350 mg/kg (Forelimb clonus); format: functional
Rattus norvegicus [41] = assay: Anticonvulsant activity tested at seizure stage in amygdala kindled rats at 350 mg/kg; format: functional
Rattus norvegicus [42] = assay: Anticonvulsant activity reported as cortex latency in amygdala kindled rats at 350 mg/kg (after discharge); format: functional
Rattus norvegicus [43] = assay: Anticonvulsant activity reported as latency in amygdala kindled rats at 350 mg/kg (Behavioral seizure); format: functional
Rattus norvegicus [44] = assay: Anticonvulsant activity reported as latency in amygdala kindled rats at 350 mg/kg (Forelimb clonus); format: functional
Rattus norvegicus [45] = assay: Intraperitoneal (ip) toxicity tested in rats is the number of animals displaying neurotoxicity / number of animals tested (8) after 24 hr at 100 mg / kg; format: organism-based; parameters: dose 100 mg / kg; conditions: in vivo; summary of the method: as §4
[46] = Protective index expressed as TD50 / ED50; format: functional
Mus musculus [47] = assay: Toxicity observed in mice at >750 mg/kg ip; No Toxicity; conditions: in vivo
Mus musculus [48] = assay: Effective dose administered intraperitoneally in mice at 15 minutes in maximal-electroshock (MES) test; conditions: ip, 0.25 h
[49] = Protective index expressed as TD50 / ED50; No toxicity; format: functional
Rattus norvegicus [50] = assay: Toxicity observed in rats at >500 mg/kg po; conditions: in vivo

Structure (SMILES): COC(=O)C1C(=O)C=C(Nc2ccc(C(F)(F)F)cc2)CC1C (stereo not given)
- PI [1]: > 21.7
- TD50 [2]: > 64 mg/kg
- No. of animals (Rattus norvegicus [3]): 0
- No. of animals (Rattus norvegicus [4]): 3
- No. of animals (Rattus norvegicus [5]): 3
- No. of animals (Rattus norvegicus [6]): 4
- No. of animals (Rattus norvegicus [7]): 7
- No. of animals (Rattus norvegicus [8]): 0
- No. of animals (Rattus norvegicus [9]): 0
- No. of animals (Rattus norvegicus [10]): 0
- No. of animals (Rattus norvegicus [11]): 0

Structure (SMILES): COC(=O)C1C(=O)C=C(Nc2ccc(Br)cc2)CC1C (stereo not given)
- TD50 [2]: 270 mg/kg
- No. of animals (Rattus norvegicus [12]): 5
- No. of animals (Rattus norvegicus [13]): 3
- No. of animals (Rattus norvegicus [14]): 7
- PI (Rattus norvegicus [15]): 67.4
- No. of animals (Rattus norvegicus [16]): 0
- No. of animals (Rattus norvegicus [17]): 2
- No. of animals (Rattus norvegicus [18]): 4
- No. of animals (Rattus norvegicus [19]): 6
- No. of animals (Rattus norvegicus [20]): 0

Structure (SMILES): COC(=O)C1C(=O)C=C(NCc2ccccc2)CC1C (stereo not given)
- Duration (Rattus norvegicus [21]): 79.5 s
- Duration (Rattus norvegicus [22]): 44.2 s
- Duration (Rattus norvegicus [23]): 78.9 s
- Duration (Rattus norvegicus [24]): 73.9 s
- Seizure stage (Rattus norvegicus [25]): 5
- Latency (Rattus norvegicus [26]): 2.8 s
- Latency (Rattus norvegicus [27]): 2.1 s
- Latency (Rattus norvegicus [28]): 9.3 s

Structure (SMILES): COC(=O)C1C(=O)C=C(Nc2ccc(Cl)cc2)CC1C (stereo not given)
- Duration (Rattus norvegicus [29]): 79.6 s
- Toxicity (Rattus norvegicus [30]): 0
- Toxicity (Rattus norvegicus [31]): 3
- Toxicity (Rattus norvegicus [32]): 6
- Toxicity (Rattus norvegicus [33]): 7
- Toxicity (Rattus norvegicus [34]): 2
- Toxicity (Rattus norvegicus [35]): 2
- Toxicity (Rattus norvegicus [36]): 1
- Toxicity (Rattus norvegicus [37]): 0
- Duration (Rattus norvegicus [38]): 79.8 s
- Duration (Rattus norvegicus [39]): 82.3 s
- Duration (Rattus norvegicus [40]): 45.3 s
- Seizure stage (Rattus norvegicus [41]): 5
- Latency (Rattus norvegicus [42]): 2.7 s
- Latency (Rattus norvegicus [43]): 2.1 s
- Latency (Rattus norvegicus [44]): 9.2 s

Structure (SMILES): CCc1ccc(NC2=CC(=O)C(C(=O)OC)C(C)C2)cc1 (stereo not given)
- Toxicity (Rattus norvegicus [30]): 1
- Toxicity (Rattus norvegicus [31]): 5
- Toxicity (Rattus norvegicus [32]): 0
- Toxicity (Rattus norvegicus [33]): 0
- Toxicity (Rattus norvegicus [45]): 0
- Toxicity (Rattus norvegicus [35]): 0
- Toxicity (Rattus norvegicus [36]): 0
- PI [46]: > 6.6
- Toxicity (Mus musculus [47]): No Toxicity
- ED50 (Mus musculus [48]): 114 mg/kg

Structure (SMILES): CC1(C)CC(O)=C/C(=N\c2ccccc2)C1
- Toxicity (Rattus norvegicus [30]): 5
- Toxicity (Rattus norvegicus [31]): 7
- Toxicity (Rattus norvegicus [32]): 6
- Toxicity (Rattus norvegicus [33]): 6
- Toxicity (Rattus norvegicus [45]): 0
- Toxicity (Rattus norvegicus [35]): 3
- Toxicity (Rattus norvegicus [36]): 3
- PI [49]: > 13.7
- Toxicity (Rattus norvegicus [50]): Toxicity observed in mice at >500 mg/kg po
- ED50 (Mus musculus [48]): 36.4 mg/kg
